We go through four compounds from ChEMBL document CHEMBL1122075, “Absolute stereochemistry and dopaminergic activity of enantiomers of 2,3,4,5-tetrahydro-7,8-dihydroxy-1-phenyl-1H-3-benzazepine” (J Med Chem, 1982).

Some results are limits rather than exact numbers.

One assay concerns the target Adenylate cyclase. As to the kind of experiment: Tested for ability to stimulate dopamine sensitive adenylate cyclase in rat caudate homogenate. In short, it runs like this: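 Rat striatal homogenates; dopamine-sensitive adenylate cyclase stimulation read as cyclic AMP production. EC50 is the molar concentration giving half-maximal stimulation of cAMP production over the concentration range tested.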

The species named for assay [1] is Canis familiaris. As to the kind of experiment: Compound was tested for its renal vasodilator activity in dogs. Type of assay: functional. Particulars: Canis lupus familiaris. In short, it runs like this: (§1)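 Dogs anesthetized and surgically prepared for electromagnetic renal blood flow measurement, with carotid arterial pressure recorded. Drug infused into an antecubital vein at progressively increasing (generally threefold) concentrations to give cumulative dose-response data. RVR = mean arterial pressure / mean renal blood flow. ED15 is the average maximum cumulative dose lowering RVR by 15%.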

The species entered for assay [2] is Canis familiaris. As to the kind of experiment: Renal vascular resistance (RVR) in dog was determined. Type of assay: functional, Canis lupus familiaris. Put shortly: as §1
The species named for assay [3] is Rattus norvegicus. Nature of the assay: Ability to induce contralateral rotations in rats having lesions in the substantia nigra. It is filed as functional. In short, it runs like this:
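Rotation counts in rats carrying unilateral left substantia nigra lesions. RD500 is the dose calculated to give 500 body rotations over a 2-h test period.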

For assay [4], the species on record is Rattus norvegicus. Nature of the assay: Compound was tested for maximum response, the percent of cyclic AMP induced by 5 x 10 E-5 M dopamine.
The species entered for assay [5] is Canis familiaris. As to the kind of experiment: Renal vascular resistance (RVR) in dog was determined; Not statistically significant. Type of assay: functional, Canis lupus familiaris. In short, it runs like this:
as §1

The species named for assay [6] is Canis familiaris. As to the kind of experiment: Percent av maximum in dog was determined; Expressed as av max (%). It is filed as functional, Canis lupus familiaris.
Assay [7] is filed under the species Rattus norvegicus. As to the kind of experiment: Compound was tested for maximum response, the percent of cyclic AMP induced by 1 x 10 E-4 M dopamine. It is filed as functional.

Consider `Cl.Oc1cc2c(cc1O)C(c1ccccc1)CNCC2` (racemic), for which the EC50 – broadly, the concentration needed to bring the measured effect to its halfway point – at Adenylate cyclase was determined as 71 nM. In the assay listed under Canis familiaris [1], this compound registered an ED15 of 0.031 mg/kg. This compound also came in with an RVR in the assay filed under Canis familiaris [2] of 19. Further, the RD500 in the assay filed under Rattus norvegicus [3] came out at 0.7 mg/kg. In the assay filed under Rattus norvegicus [4], this compound registered a Max response of 68%.
Compound `Cl.Oc1cc2c(cc1O)[C@H](c1ccccc1)CNCC2` displayed an ED15 in the assay filed under Canis familiaris [1] greater than 0.55 mg/kg. In the assay listed under Canis familiaris [5], this compound displayed an RVR of 9. In the assay listed under Canis familiaris [6], this compound yielded an Activity of 9%. For the same compound, the Max response in the assay listed under Rattus norvegicus [7] turned out to be 27%. The compound also returned an RD500 in the assay listed under Rattus norvegicus [3] greater than 2 mg/kg.
Consider `Cl.Oc1cc2c(cc1O)[C@@H](c1ccccc1)CNCC2`, for which the EC50 at Adenylate cyclase is 32 nM. Also, the ED15 in the assay listed under Canis familiaris [1] amounted to 0.025 mg/kg. Besides, in the assay listed under Canis familiaris [2], the RVR turned out to be 18. For the same compound, in the assay filed under Rattus norvegicus [3], the RD500 was 0.5 mg/kg. The compound also yielded a Max response in the assay filed under Rattus norvegicus [4] of 66%.
Consider `NCCc1ccc(O)c(O)c1` [DOPAMINE], for which, on Adenylate cyclase, the EC50 stood at 3500 nM. For the same compound, in the assay filed under Canis familiaris [1], the ED15 came out at 0.0027 mg/kg.
